Converted amounts (≈) assume the structure as drawn.
What was measured:
[1] = system: Human immunodeficiency virus 1; experiment: Effective concentration of compound required to protect human T-lymphocytic cells against the cytopathogenicity of HIV-1; assay type: functional, organism-based; details: Human immunodeficiency virus 1
CCRF-CEM = experiment: Inhibitory concentration against proliferation of human T-lymphocytic (CEM) cells; assay type: functional, cell-based; details: Homo sapiens, CCRF-CEM
In short: (§1)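 (5–7.5) × 10^4 cells per well were incubated with test compound at 37 °C in a humidified CO2 atmosphere. L1210 murine leukemia cells grew for 48 h, and CEM and Molt4/clone 8 human lymphocytes grew for 72 h. Cells were then counted with a Coulter counter. IC50 is the concentration inhibiting proliferation by 50%.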

Mus musculus [2] = species: Mus musculus; experiment: Effective concentration of compound required to protect C3H/3T3 embryo murine fibroblasts against the MSV induced transformation; assay type: functional, organism-based; details: Mus musculus, C3H/3T3
In short: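 Monolayer murine embryo fibroblast C3H/3T3 cultures were infected with Moloney murine sarcoma virus at 75 focus-forming units and cultured with test compound. Transformation was examined microscopically on day 6 postinfection. EC50 is the concentration protecting cells against MSV-induced transformation by 50%.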

Mus musculus [3] = species: Mus musculus; experiment: Minimal inhibitory concentration required to cause a microscopic detectable alteration of C3H/3T3 embryo murine fibroblast cell morphology; assay type: functional
In short: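 Uninfected C3H/3T3 murine embryo fibroblast cultures were exposed to test compound and checked microscopically for changes in cell morphology. The MIC is the concentration causing a microscopically detectable alteration of morphology.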

[4] = system: Human immunodeficiency virus 2; experiment: Concentration required to protect human T-lymphocytic cells against the cytopathogenicity of HIV-2; assay type: functional, organism-based; details: Human immunodeficiency virus 2
MOLT-4 = experiment: Inhibitory concentration of compound against proliferation of human T-lymphocytic cells MOLT-4/C8 was determined; assay type: functional, cell-based; in short: as §1
L1210 = experiment: Inhibitory concentration of compound against proliferation of murine lukemia cells L1210 was determined; assay type: functional, cell-based; details: Mus musculus; in short: as §1

SMILES | EC50 [1] [µM] | IC50 (CCRF-CEM) [µM] | EC50 [4] [µM] | IC50 (MOLT-4) [µM] | IC50 (L1210) [µM] | EC50 (Mus musculus [2]) [µM] | MIC (Mus musculus [3]) [µM]
COC(=O)[C@H]1NC(=O)C2NC(=O)C(NC(=O)[C@@H]3NC(=O)[C@H]4NC(=O)[C@H](NC(=O)[C@H](N)c5ccc(O)c(c5)Oc5cc4cc(O)c5C)[C@H](O)c4ccc(cc4)Oc4cc3cc(c4O)Oc3ccc(cc3)[C@H]2O[C@@H]2C[C@@H](N)[C@@H](O)[C@@H](C)O2)c2ccc(O)c(c2)-c2c(O)cc(O)cc21 | > 50 | > 100 | > 250 | – | – | 52 | > 100
CCCCCCCCCCNCc1c(O)cc2c(c1O)-c1cc(ccc1O)[C@H]1NC(=O)[C@@H]3NC(=O)[C@H](CC(N)=O)NC(=O)[C@H](NC(=O)[C@@H](CC(C)C)NC)[C@H](O)c4ccc(c(Cl)c4)Oc4cc3cc(c4O[C@@H]3O[C@H](CO)[C@@H](O)[C@H](O)[C@H]3O[C@H]3C[C@](C)(N)[C@@H](O)[C@H](C)O3)Oc3ccc(cc3)[C@@H](O[C@H]3C[C@](C)(N)[C@@H](O)[C@H](C)O3)[C@H](NC1=O)C(=O)N[C@@H]2C(=O)O | > 20 | 24 | > 20 | 27 | 19 | – | –
CNC(=O)[C@H]1NC(=O)[C@H]2NC(=O)[C@H](NC(=O)[C@@H]3NC(=O)[C@H](CC(N)=O)NC(=O)[C@H](NC(=O)[C@@H](CC(C)C)NC)[C@H](O)c4ccc(c(Cl)c4)Oc4cc3cc(c4O[C@@H]3O[C@H](CO)[C@@H](O)[C@H](O)[C@H]3O[C@H]3C[C@](C)(N)[C@@H](O)[C@H](C)O3)Oc3ccc(cc3)[C@H]2O[C@H]2C[C@](C)(N)[C@@H](O)[C@H](C)O2)c2ccc(O)c(c2)-c2c(O)cc(O)cc21 | > 250 | > 500 | > 250 | > 500 | > 500 | – | –
CC(C)CC(C(=O)NC1C(=O)NC(CC(N)=O)C(=O)NC2C(=O)NC3C(=O)NC(C(=O)N[C@@H](C(=O)O)c4cc(O)c(CN5CCN(Cc6ccc(-c7ccccc7)cc6)CC5)c(O)c4-c4cc3ccc4O)C(O)c3ccc(cc3)Oc3cc2cc(c3O)Oc2ccc(cc2Cl)C1O)N(C)C(=O)OC(C)(C)C (some centres undefined) | 4.5 | > 100 | 4.5 | – | – | 8.4 | > 100
COC(=O)[C@@H]1NC(=O)C2NC(=O)C(NC(=O)C(N)c3cc(Oc4ccc(CC(NC(=O)OCc5ccccc5)C(=O)O)cc4Cl)c(O)c(c3)Oc3ccc(cc3Cl)C2O)c2ccc(O)c(c2)-c2c(O)cc(O)cc21 (some centres undefined) | 25 | > 500 | 85 | > 500 | > 500 | – | –
CNC1C(=O)NC2Cc3ccc(cc3)Oc3cc4cc(c3O[C@@H]3O[C@@H](C(=O)O)[C@@H](O)[C@H](O)[C@@H]3N)Oc3ccc(cc3Cl)C(O)C3NC(=O)C(NC(=O)C4NC(=O)C(NC2=O)c2cc(cc(O)c2Cl)Oc2cc1ccc2O)c1ccc(O)c(c1)-c1c(O[C@H]2O[C@H](CO)[C@@H](O)[C@@H](O)[C@@H]2O)cc(O)cc1[C@H](C(=O)O)NC3=O (some centres undefined) | > 250 | > 500 | > 250 | > 500 | > 500 | > 100 | > 100
CCCCCCCCCCNC(=O)[C@H]1NC(=O)[C@H]2NC(=O)[C@H](NC(=O)[C@@H]3NC(=O)[C@H](CC(N)=O)NC(=O)[C@H](NC(=O)[C@@H](CC(C)C)NC)[C@H](O)c4ccc(c(Cl)c4)Oc4cc3cc(c4O[C@@H]3O[C@H](CO)[C@@H](O)[C@H](O)[C@H]3O[C@H]3C[C@](C)(N)[C@@H](O)[C@H](C)O3)Oc3ccc(cc3)[C@H]2O[C@H]2C[C@](C)(N)[C@@H](O)[C@H](C)O2)c2ccc(O)c(c2)-c2c(O)cc(O)cc21 | > 10 | 9.4 | > 10 | 21 | 29 | – | –
CCCCOc1ccc(CNC2C(Oc3c4cc5cc3Oc3ccc(cc3Cl)C(O)C3NC(=O)C(NC(=O)C5NC(=O)C5NC(=O)C(Cc6ccc(cc6)O4)NC(=O)C(N(C)Cc4ccc(OCCCC)cc4)c4ccc(O)c(c4)Oc4cc(O)c(Cl)c5c4)c4ccc(O)c(c4)-c4c(O)cc(O)cc4[C@H](C(=O)NCCCN(C)C)NC3=O)OC(C(=O)NCCCN(C)C)C(O)C2O)cc1 (some centres undefined) | 5 | 80 | > 10 | 18 | 20 | > 4 | 20 (≈ 37.6 µg/mL)
CCCCc1ccc(CNC2C(Oc3c4cc5cc3Oc3ccc(cc3Cl)C(O)C3NC(=O)C(NC(=O)C5NC(=O)C5NC(=O)C(Cc6ccc(cc6)O4)NC(=O)C(NC)c4ccc(O)c(c4)Oc4cc(O)c(Cl)c5c4)c4ccc(O)c(c4)-c4c(cc(O)c(CN5CCN(Cc6ccc(-c7ccccc7)cc6)CC5)c4O)[C@H](C(=O)O)NC3=O)OC(C(=O)O)C(O)C2O)cc1 (some centres undefined) | 3.5 | 81 | 22 | – | – | 6.9 | > 20
COC(=O)[C@@H]1NC(=O)C2NC(=O)C(NC(=O)C(NC(=O)OC(C)(C)C)c3cc(Oc4ccc(CC(NC(=O)OCc5ccccc5)C(=O)O)cc4Cl)c(O)c(c3)Oc3ccc(cc3Cl)C2O)c2ccc(O)c(c2)-c2c(O)cc(O)cc21 (some centres undefined) | 17 | > 250 | 17 | – | – | 87 | > 100

More lines, main results first:

EC50 [1] [µM] | IC50 (CCRF-CEM) [µM] | EC50 [4] [µM] | IC50 (MOLT-4) [µM] | IC50 (L1210) [µM] | SMILES | EC50 (Mus musculus [2]) [µM] | MIC (Mus musculus [3]) [µM]
13 | 229 | 17 | – | – | CNC(=O)[C@@H]1NC(=O)C2NC(=O)C(NC(=O)C3NC(=O)C4NC(=O)C(Cc5ccc(c(Cl)c5)Oc5cc3cc(c5O)Oc3ccc(cc3Cl)C2O)NC(=O)C(NC(=O)OC(C)(C)C)c2ccc(O)c(c2)Oc2cc(O)cc4c2)c2ccc(O)c(c2)-c2c(O)cc(O)cc21 (some centres undefined) | 11 | > 100
13 | > 250 | 20 | – | – | CC(C)(C)OC(=O)NC1C(=O)NC2Cc3ccc(c(Cl)c3)Oc3cc4cc(c3O)Oc3ccc(cc3Cl)C(O)C3NC(=O)C(NC(=O)C4NC(=O)C(NC2=O)c2cc(O)cc(c2)Oc2cc1ccc2O)c1ccc(O)c(c1)-c1c(O)cc(O)cc1[C@H](C(=O)O)NC3=O (some centres undefined) | 12 | > 100
25 | > 100 | > 50 | – | – | COC(=O)[C@@H]1NC(=O)C2NC(=O)C(NC(=O)C3NC(=O)C4NC(=O)C(NC(=O)C(N)c5ccc(O)c(c5)Oc5cc4cc(O)c5C)C(O)c4ccc(cc4)Oc4cc3cc(c4O)Oc3ccc(cc3)C2O)c2ccc(O)c(c2)-c2c(O)cc(O)cc21 (some centres undefined) | 19 | > 100
15 | > 250 | 37 | – | – | NC1Cc2ccc(c(Cl)c2)Oc2cc3cc(c2O)Oc2ccc(cc2Cl)C(O)C2NC(=O)C(NC(=O)C3NC(=O)C(c3cc(O)cc(Oc4cc(C5NC(=S)N(c6ccccc6)C5=O)ccc4O)c3)NC1=O)c1ccc(O)c(c1)-c1c(O)cc(O)cc1[C@H](C(=O)O)NC2=O (some centres undefined) | 27 | > 100
1.4 | > 100 | 6.1 | > 100 | 48 | CCCCCCCCCCNCc1c(O)cc2c(c1O)-c1cc(ccc1O)C1NC(=O)C3NC(=O)C4NC(=O)C(Cc5ccc(c(Cl)c5)Oc5cc3cc(c5O)Oc3ccc(cc3Cl)C(O)C(NC1=O)C(=O)N[C@H]2C(=O)NCCCN(C)C)NC(=O)C(N)c1ccc(O)c(c1)Oc1cc(O)cc4c1 (some centres undefined) | – | –
22 | > 250 | 32 | – | – | NC1C(=O)NC2Cc3ccc(c(Cl)c3)Oc3cc4cc(c3O)Oc3ccc(cc3Cl)C(O)C(C(=O)O)NC(=O)C(c3ccc(O)c(-c5c(O)cc(O)cc5[C@@H](N)C(=O)O)c3)NC(=O)C4NC(=O)C(NC2=O)c2cc(O)cc(c2)Oc2cc1ccc2O (some centres undefined) | 14 | > 100
20 | 60 | 8.3 | – | – | CCCCc1ccc(CNCc2c(O)cc3c(c2O)-c2cc(ccc2O)C2NC(=O)C4NC(=O)C5NC(=O)C(Cc6ccc(c(Cl)c6)Oc6cc4cc(c6O)Oc4ccc(cc4Cl)C(O)C(NC2=O)C(=O)N[C@H]3C(=O)O)NC(=O)C(NC(=O)OC(C)(C)C)c2ccc(O)c(c2)Oc2cc(O)cc5c2)cc1 (some centres undefined) | 7.6 | > 100
17 | 114 | 15 | – | – | O=C(NC1C(=O)NC2Cc3ccc(c(Cl)c3)Oc3cc4cc(c3O)Oc3ccc(cc3Cl)C(O)C3NC(=O)C(NC(=O)C4NC(=O)C(NC2=O)c2cc(O)cc(c2)Oc2cc1ccc2O)c1ccc(O)c(c1)-c1c(O)cc(O)cc1[C@H](C(=O)O)NC3=O)OCC1c2ccccc2-c2ccccc21 (some centres undefined) | 10 | 100 (≈ 142 µg/mL)
25 | > 250 | 37 | – | – | NC1C(=O)NC2Cc3ccc(c(Cl)c3)Oc3cc4cc(c3O)Oc3ccc(cc3Cl)C(O)C3NC(=O)C(NC(=O)C4NC(=O)C(NC2=O)c2cc(O)cc(c2)Oc2cc1ccc2O)c1ccc(O)c(c1)-c1c(cc(O)c(CNC2C4CC5CC(C4)CC2C5)c1O)[C@H](C(=O)O)NC3=O (some centres undefined) | 5.6 | 100 (≈ 136 µg/mL)
17 | 88 | 7.8 | – | – | CNC(=O)[C@@H]1NC(=O)C2NC(=O)C(NC(=O)C3NC(=O)C4NC(=O)C(Cc5ccc(c(Cl)c5)Oc5cc3cc(c5O)Oc3ccc(cc3Cl)C2O)NC(=O)C(NC(=O)OC23CC5CC(CC(C5)C2)C3)c2ccc(O)c(c2)Oc2cc(O)cc4c2)c2ccc(O)c(c2)-c2c(O)cc(O)cc21 (some centres undefined) | 8.7 | 100 (≈ 139 µg/mL)
4.5 | 22 | 7.8 | – | – | CCCCCCCCCCCCCCCCCCNCc1c(O)cc2c(c1O)-c1cc(ccc1O)C1NC(=O)C3NC(=O)C4NC(=O)C(Cc5ccc(c(Cl)c5)Oc5cc3cc(c5O)Oc3ccc(cc3Cl)C(O)C(NC1=O)C(=O)N[C@H]2C(=O)O)NC(=O)C(N)c1ccc(O)c(c1)Oc1cc(O)cc4c1 (some centres undefined) | 1.7 | 100 (≈ 148 µg/mL)
